The source made the active and inactive calls.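 The calls were made as follows, unless noted: active = fluorescence slope higher than the sample average by over 3 SD (cut at about -0.22 in these data, passing the limit was not always enough); inactive = the rest.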
Tests used:
[1] = inhibitors of TNFa-induced NFkB p65 translocation, primary screen, imaging, HUVEC, MLSMR starter and 10KST1 sets (AID 438;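 active = inhibition above 20% together with a positive visual image hit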;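 also: compound added about 3h40 before a 20 min TNFalpha stimulation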;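 as to inhibition: signal is the nuclear over cytoplasmic p65 intensity ratio per well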); settings: HUVEC TNFa-induced p65 nuclear translocation; cell count: measured here: nuclei count (cytotoxicity indicator), at 2.08 µM; inhibition: at 2 µM, stronger effect = higher value, 0% TNFa-plus-vehicle, 100% no-TNFa wells
[2] = inhibitors of mutant huntingtin aggregation, primary screen, imaging, exon1htt(103Q)mCFP cells, high-content imaging (AID 483;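 active = visual image review flags a hit and inhibition of aggregation exceeds 20%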;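 also: compound exposure lasted 3 days before fixation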;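 as to nuclei count: percent of the per-plate median nuclei count of sample wells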); settings: exon1htt(103Q)mCFP cell line, aggregate imaging, at 2 µM; inhibition of aggregation: stronger effect = higher value; nuclei count: measured here: cell count, toxicity
[3] = inhibitors of E-selectin induction by TNFa, primary screen, imaging, HUVEC, immunofluorescence, MLSMR starter and 10KST1 sets (AID 487;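 active = visually confirmed hit in the image check and inhibition above 20%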;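 as to inhibition: signal is fraction of cell area covered by stained E-selectin grains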;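 as to nuclei count: 100% = median nuclei count of all wells on the same plate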); settings: HUVEC TNFalpha-induced E-selectin immunofluorescence imaging, at 2 µM; inhibition: stronger effect = higher value; nuclei count: measured here: cell number, toxicity
[4] = biological target: Voltage-gated potassium channel subunit beta-2 (Rattus norvegicus) (UniProt P62483); assay: KvBeta enzyme negative modulators, primary screen, biochemical, NADPH fluorescence (AID 622); settings: recombinant KvBeta, 4-cyanobenzaldehyde reduction, at 10 µM, stronger effect = higher value;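 also: slope of raw intensity against log time taken from 70 to 1610 s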
[5] = biological target: Voltage-gated potassium channel subunit beta-2 (Rattus norvegicus) (UniProt P62483); assay: KvBeta positive modulators, primary screen, biochemical, NADPH fluorescence (AID 623;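 active = NADPH fluorescence slope more negative than the mean of all samples by about 3 SD, 99.7% confidence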;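 also: fluorescence intensity change per second fitted from 20 to 320 s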); settings: Recombinant KvBeta, NADPH fluorescence decrease slope, 10 min; at 10 µM; stronger effect = lower value
[6] = biological target: Muscarinic acetylcholine receptor M4 (Homo sapiens) (UniProt P08173); assay: compounds altering M4/GIRK thallium flux, either direction, primary screen, M4 allosteric agonist project, cell-based, HEK293 M4/GIRK, BTC-AM (AID 625;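 active = fluorescence slope after compound addition differing from the mean of all tested samples at 99.7% confidence, mostly higher but some lower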;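 also: thallium influx through GIRK channels coupled to M4 in HEK293 cells with BTC-AM dye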); settings: at 10 µM, actives lie on both sides
Procedure, shortened: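 assay system = HEK293 cells with M4 receptor and GIRK channels | medium = pH 7.3 thallium assay buffer | doses = 10 µM final, single point | timing = cells overnight at 37 °C, BTC-AM loading 1 h, reads 2 min total | signal = BTC-AM fluorescence, 1 Hz kinetic reads | read-out = post-addition slope, 15–24 s, of baseline-normalized fluorescence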

[7] = inhibitors of Sendai virus-induced IRF3 signaling, primary screen, TLR/RLR signaling modifier project, cell-based, Sendai virus stimulus, luciferase, 10K MLSCN set (AID 602276;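 active = inhibition at or above 50% at 10 µM; inactive = inhibition below 50%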;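 also: firefly luciferase from ISG56 promoter only with Renilla not read in this screen; 0% = Sendai virus plus DMSO and 100% = medium plus DMSO without virus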); settings: HEK293 RL24 IRF3 luciferase reporter, at 10 µM, stronger effect = higher value
[8] = inhibitors of poly I:C-induced TLR3 signaling, primary screen, cell-based, poly I:C stimulus, luciferase, 10K MLSCN set (AID 602277;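 active = inhibition of the reporter signal at or above 50%; inactive = inhibition below 50%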); settings: HEK293-TLR3 RL24 IRF3 luciferase reporter, at 10 µM, stronger effect = higher value

Chain of Muscarinic acetylcholine receptor M4 (Homo sapiens) (P08173 whole entry, looked up): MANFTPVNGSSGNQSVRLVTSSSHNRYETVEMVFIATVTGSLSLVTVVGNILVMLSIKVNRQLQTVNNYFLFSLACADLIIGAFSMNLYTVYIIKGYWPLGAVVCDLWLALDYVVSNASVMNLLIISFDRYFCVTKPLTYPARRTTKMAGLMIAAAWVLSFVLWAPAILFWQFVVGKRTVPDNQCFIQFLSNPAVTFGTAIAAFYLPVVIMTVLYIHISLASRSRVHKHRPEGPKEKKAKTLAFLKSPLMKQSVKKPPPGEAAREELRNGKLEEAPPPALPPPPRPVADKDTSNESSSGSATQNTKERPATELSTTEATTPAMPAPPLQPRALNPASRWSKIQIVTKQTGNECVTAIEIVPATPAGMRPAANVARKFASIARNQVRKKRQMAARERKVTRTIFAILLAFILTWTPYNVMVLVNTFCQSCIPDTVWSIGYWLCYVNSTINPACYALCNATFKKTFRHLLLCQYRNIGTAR
Chain of Voltage-gated potassium channel subunit beta-2 (Rattus norvegicus) (P62483 whole entry, looked up): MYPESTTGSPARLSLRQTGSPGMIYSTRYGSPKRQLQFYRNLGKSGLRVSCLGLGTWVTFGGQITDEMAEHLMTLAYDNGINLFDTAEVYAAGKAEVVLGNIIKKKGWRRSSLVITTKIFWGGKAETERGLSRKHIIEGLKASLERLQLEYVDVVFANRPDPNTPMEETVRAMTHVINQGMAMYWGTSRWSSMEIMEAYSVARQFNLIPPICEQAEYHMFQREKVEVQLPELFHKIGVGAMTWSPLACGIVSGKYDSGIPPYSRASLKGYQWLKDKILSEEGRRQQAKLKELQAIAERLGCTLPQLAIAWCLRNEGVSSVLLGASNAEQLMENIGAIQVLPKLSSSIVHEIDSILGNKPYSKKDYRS

Structure (SMILES) | cell count [1] | inhibition [1] | inhibition of aggregation [2] | nuclei count [2] [%] | inhibition [3] | nuclei count [3] [%] | fluorescence slope [4] | NADPH fluorescence slope [5] | fluorescence slope [6] | inhibition [7] | inhibition [8]
Cc1ccc(-c2nn3c(=O)c(C)nnc3s2)cc1 | 571 | -19.6% (inactive) | -0.2% (inactive) | 98.1 | 3.6% (inactive) | 108 | -0.309 (inactive) | -4.6e-06 (inactive) | 0.0056 (inactive) | -12.3% (inactive) | -53.9% (inactive)
C=CCOc1ccc(/C(O)=C2\C(=O)C(=O)N(CCOC)C2c2cccnc2)cc1 (stereo not drawn) | 640 | 3.4% (inactive) | 14.8% (inactive) | 105 | 4% (inactive) | 101 | -0.336 (inactive) | -4.4e-05 (inactive) | 0.00592 (inactive) | 6.88% (inactive) | 15.7% (inactive)
COc1ccc(-c2[nH]nc3c2C(c2ccccc2OC(=O)N2CCOCC2)C(C#N)=C(N)O3)cc1 (stereo not drawn) | 663 | -15.1% (inactive) | -9.9% (inactive) | 104 | -15.6% (inactive) | 104 | -0.574 (inactive) | -3.5e-05 (inactive) | 0.00609 (inactive) | 25.8% (inactive) | 19% (inactive)
COc1nc(N2CCOCC2)nc(-n2cccc2)n1 | 534 | -4.1% (inactive) | 3% (inactive) | 99.6 | 52.3% (inactive) | 80.1 | -0.547 (inactive) | -7.1e-05 (inactive) | 0.00492 (inactive) | 2.29% (inactive) | 4.71% (inactive)
O=C(CCCn1c(=O)c2sccc2n(CC(=O)NCc2ccco2)c1=O)NCc1ccco1 | 263 | 2.8% (inactive) | -6.2% (inactive) | 98.5 | -49.2% (inactive) | 117 | -0.567 (inactive) | -5.7e-05 (inactive) | 0.00613 (inactive) | 13.9% (inactive) | 15% (inactive)
COc1cc(OC)cc(-c2nc3nc(C)c(CCC(=O)O)c(C)n3n2)c1 | 681 | -14.6% (inactive) | 0.2% (inactive) | 111 | 46.5% (inactive) | 97.4 | -0.522 (inactive) | -3.8e-05 (inactive) | 0.00535 (inactive) | 21.9% (inactive) | 28.4% (inactive)
Cn1c(=O)c2ncn(CC(=O)NCCOc3ccccc3)c2n(C)c1=O | 503 | -4.4% (inactive) | -3.1% (inactive) | 98 | 43% (inactive) | 91.5 | -0.52 (inactive) | 2.9e-06 (inactive) | 0.00467 (inactive) | 18% (inactive) | 14.3% (inactive)
COc1ccc(C2C(C(C)=O)=C(C)N=c3s/c(=C\c4ccc5c(c4)OCO5)c(=O)n32)c(OC)c1 (stereo not drawn) | 340 | -19.3% (inactive) | 12.7% (inactive) | 118 | 3.3% (inactive) | 115 | -0.568 (inactive) | -1.5e-05 (inactive) | 0.00431 (inactive) | -6% (inactive) | 20.7% (inactive)

Source: PubChem BioAssay
